For assay [1], the species on record is Mus musculus. As to the kind of experiment: Analgesic activity in male albino Swiss-Webster mice in hotplate test. Type of assay: functional. The method, boiled down:
(§1)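 Mouse hot-plate assay after Woolfe, with the plate held at 52.5 ± 0.1 °C and a 45 s cutoff. Groups held 8–20 mice. Analgesic potency is expressed as the ED50.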

Assay [2] has as its system Mus musculus. Put plainly: Analgesic potency was evaluated as effective dose after subcutaneous administration. Type of assay: functional. The method, boiled down: as §1
Setting [3] is: Mus musculus, sc, read-out: ED50.

Each structure is given as a SMILES string. The source made the active and inactive calls.

Consider `CC(Oc1ccc(C(C)(C)C)cc1)C(=O)OC1CC2CCC(C1)N2C` (stereo unspecified), for which, in the assay filed under Mus musculus [1], the Analgesic activity result is “inactive”.
Take `CN1C2CCC1CC(OC(=O)C(Oc1ccc(Cl)cc1)c1ccccc1)C2` (stereo unspecified): the Analgesic activity entry in the assay listed under Mus musculus [1] was “inactive”.
`CSc1ccc(OC(C)C(=O)OC2CC3CCC(C2)N3C)cc1.O=C(O)/C=C\C(=O)O` (stereo unspecified): in the assay with Mus musculus [2] (setting [3]), the ED50 stood at 43 mg/kg. For the same compound, in the assay filed under Mus musculus [1], the Analgesic activity worked out at 21.
On the same counts, the results for `CC(Nc1ccccc1)C(=O)OC1CC2CCC(C1)N2C.Cl` (stereo unspecified) are 32 mg/kg and 74.
For the compound `CC(COC1CC2CCC(C1)N2C)Sc1ccc(Cl)cc1` (stereo unspecified), in the assay filed under Mus musculus [1], the Analgesic activity result is “inactive”.
On the same count and under the same terms, in the case of `CC(C)C(Oc1ccc(Cl)cc1)C(=O)OC1CC2CCC(C1)N2C` (stereo unspecified) it was “inactive”; in that of `CC(Oc1cccc2ccccc12)C(=O)OC1CC2CCC(C1)N2C` (stereo unspecified), “inactive”.
On to `CCC(Sc1ccccc1)C(=O)OC1CC2CCC(C1)N2C` (stereo in doubt; (-)-42), for which the ED50 with Mus musculus [2] worked out at 13 mg/kg. Moreover, in the assay listed under Mus musculus [1], the Analgesic activity is 53.
`CC(C(=O)OC1CC2CCC(C1)N2C)N(C)c1ccc(Cl)cc1.O=C(O)/C=C\C(=O)O` (stereo unspecified): the median effective dose (ED50) in the assay with Mus musculus [2] (setting [3]) was determined as 29 mg/kg. In the assay filed under Mus musculus [1], the Analgesic activity was 86.
The matching figures for `CC(Sc1ccc(F)cc1)C(=O)OC1CC2CCC(C1)N2C` (stereo unspecified): 15 mg/kg and 41.
On the same counts, the results for `CC(Oc1ccc(Cl)c(Cl)c1)C(=O)OC1CC2CCC(C1)N2C.O=C(O)/C=C\C(=O)O` (stereo unspecified) are 22 mg/kg and 50.
In the case of `CCN(CC)CC#CCOC(=O)C(C)Oc1ccc(Cl)cc1` (stereo unspecified), the Analgesic activity result in the assay filed under Mus musculus [1] is “inactive”.
Regarding `CCC(Oc1ccc(Cl)cc1)C(=O)OC1CC2CCC(C1)N2CC` (stereo unspecified), the ED50 in the assay on Mus musculus [2] (setting [3]) was determined as 32 mg/kg. The compound further showed an Analgesic activity in the assay filed under Mus musculus [1] of 45.
Take `C[C@@H](Sc1ccc(Cl)cc1)C(=O)OC1CC2CCC(C1)N2C` (stereo partly specified): the ED50 in the assay on Mus musculus [2] (setting [3]) was 14 mg/kg. The compound further displayed an Analgesic activity in the assay listed under Mus musculus [1] of 61.
As to `CC[C@@H](Oc1ccc(Cl)cc1)C(=O)OC1CC2CCC(C1)N2C` (stereo partly specified), the ED50 in the assay with Mus musculus [2] (setting [3]) is 14 mg/kg. For the same compound, the Analgesic activity in the assay listed under Mus musculus [1] is recorded as 89.
Regarding `CC(Oc1cccc(Cl)c1)C(=O)OC1CC2CCC(C1)N2C` (stereo unspecified), in the assay with Mus musculus [2] (setting [3]), the median effective dose (ED50) came to 26 mg/kg. In the assay filed under Mus musculus [1], this compound had an Analgesic activity of 62.
The matching figures for `CC(Oc1ccc(Br)cc1)C(=O)OC1CC2CCC(C1)N2C` (stereo unspecified): 31 mg/kg and 86.
In the case of `C[C@@H](Oc1ccc(Cl)cc1)C(=O)OC1CC2CCC(C1)N2C` (stereo partly specified), the median effective dose (ED50) in the assay on Mus musculus [2] (setting [3]) is 16 mg/kg. The compound also yielded an Analgesic activity in the assay listed under Mus musculus [1] of 68.
Take `CN1C2CCC1CC(OC(=O)C(Cc1ccccc1)Oc1ccc(Cl)cc1)C2` (stereo unspecified): the Analgesic activity result in the assay listed under Mus musculus [1] is “inactive”.
As for `CC(Oc1ccccc1Cl)C(=O)OC1CC2CCC(C1)N2C` (stereo unspecified), the Analgesic activity entry in the assay filed under Mus musculus [1] is “inactive”.
Consider `CC(Oc1ccc([S+](C)[O-])cc1)C(=O)OC1CC2CCC(C1)N2C` (stereo unspecified), for which the Analgesic activity entry in the assay listed under Mus musculus [1] is “inactive”.
On to `CCC(C(=O)OC1CC2CCC(C1)N2C)N(C)c1ccc(Cl)cc1.O=C(O)/C=C\C(=O)O` (stereo unspecified), for which the median effective dose (ED50) in the assay with Mus musculus [2] (setting [3]) worked out at 38 mg/kg. Further, the Analgesic activity in the assay filed under Mus musculus [1] stood at 85.
Take `CCC(Sc1ccc(Cl)cc1)C(=O)OC1CC2CCC(C1)N2C` (racemic): the ED50 in the assay with Mus musculus [2] (setting [3]) amounted to 20 mg/kg. This compound also gave an Analgesic activity in the assay filed under Mus musculus [1] of 79.
For the compound `CCC(Oc1ccc(Cl)cc1)C(=O)OCCCN(C)C` (stereo unspecified), in the assay filed under Mus musculus [1], the Analgesic activity result is “inactive”.
Take `Cc1cc(OC(C)C(=O)OC2CC3CCC(C2)N3C)ccc1Cl` (stereo unspecified): the Analgesic activity entry in the assay filed under Mus musculus [1] is “inactive”.
Regarding `CC[C@H](Sc1ccc(Cl)cc1)C(=O)OC1CC2CCC(C1)N2C` (stereo partly specified), in the assay on Mus musculus [2] (setting [3]), the ED50 was 14 mg/kg. This compound also came in with an Analgesic activity in the assay filed under Mus musculus [1] of 38.
In the case of `CC(Oc1ccc(F)cc1)C(=O)OC1CC2CCC(C1)N2C.O=C(O)/C=C\C(=O)O` (racemic), in the assay with Mus musculus [2] (setting [3]), the ED50 turned out to be 33 mg/kg. The Analgesic activity in the assay filed under Mus musculus [1] is given as 91.
As to `Cc1ccc(SC(C)C(=O)OC2CC3CCC(C2)N3C)cc1.O=C(O)/C=C\C(=O)O` (stereo unspecified), the ED50 in the assay with Mus musculus [2] (setting [3]) is 7 mg/kg. This compound also had an Analgesic activity in the assay filed under Mus musculus [1] of 33.
As to `C[C@H](Oc1ccc(F)cc1)C(=O)OC1CC2CCC(C1)N2C` (stereo partly specified), in the assay on Mus musculus [2] (setting [3]), the ED50 turned out to be 23 mg/kg. In addition, the Analgesic activity in the assay filed under Mus musculus [1] is 65.
In the case of `CC(Oc1ccc(Cl)cc1)C(=O)OC1CC2CCC(C1)N2` (stereo unspecified), the Analgesic activity result in the assay listed under Mus musculus [1] is “inactive”.
As to `CC(Oc1ccc(C#N)cc1)C(=O)OC1CC2CCC(C1)N2C.O=C(O)/C=C\C(=O)O` (stereo unspecified), the ED50 in the assay with Mus musculus [2] (setting [3]) was 31 mg/kg. For the same compound, the Analgesic activity in the assay filed under Mus musculus [1] was 53.
For `CC(C)C(Sc1ccc(Cl)cc1)C(=O)OC1CC2CCC(C1)N2C.O=C(O)/C=C\C(=O)O` (stereo unspecified), the ED50 with Mus musculus [2] (setting [3]) turned out to be 41 mg/kg. This compound registered an Analgesic activity in the assay filed under Mus musculus [1] of 41.
Regarding `CC(Oc1ccc(Cl)cc1)C(=O)OC1CCN(C)CC1` (stereo unspecified), in the assay filed under Mus musculus [1], the Analgesic activity result was “inactive”.
Same read-out and setting: in the case of `CCC(Oc1ccc(Cl)cc1)C(=O)OC1CCN(C)CC1` (stereo unspecified) it was “inactive”.
As to `CC(Oc1ccc(Cl)cc1)C(=O)NC1CC2CCC(C1)N2C.Cl` (stereo unspecified), the median effective dose (ED50) with Mus musculus [2] (setting [3]) came to 36 mg/kg. This compound displayed an Analgesic activity in the assay listed under Mus musculus [1] of 33.
On the same counts, the results for `C[C@@H](Oc1ccc(F)cc1)C(=O)OC1CC2CCC(C1)N2C` (stereo partly specified) are 21 mg/kg and 106.
For `CCC(Oc1ccc2ccccc2c1)C(=O)OC1CC2CCC(C1)N2C` (stereo unspecified), the Analgesic activity entry in the assay listed under Mus musculus [1] is “inactive”.
For the compound `CC(Oc1ccc2ccccc2c1)C(=O)OC1CC2CCC(C1)N2C.O=C(O)/C=C\C(=O)O` (stereo unspecified), the 50% effective dose (ED50) in the assay on Mus musculus [2] (setting [3]) amounted to 34 mg/kg. In the assay filed under Mus musculus [1], this compound displayed an Analgesic activity of 86.
The matching figures for `C[C@H](Sc1ccc(Cl)cc1)C(=O)OC1CC2CCC(C1)N2C` (stereo partly specified): 16 mg/kg and 34.
For the compound `CC(=O)OCC(Oc1ccc(Cl)cc1)C(=O)OC1CC2CCC(C1)N2C` (stereo unspecified), the ED50 in the assay on Mus musculus [2] (setting [3]) was found to be 23 mg/kg. Also, the Analgesic activity in the assay listed under Mus musculus [1] is given as 25.
With `CCC(Oc1ccc(Cl)c2ccccc12)C(=O)OC1CC2CCC(C1)N2C` (stereo unspecified), in the assay filed under Mus musculus [1], the Analgesic activity result is “inactive”.
The same measure, in the same setting: the result for `CC(Oc1ccc2cc(Br)ccc2c1)C(=O)OC1CC2CCC(C1)N2C` (stereo unspecified) reads “inactive”.
Regarding `CC(C(=O)OC1CC2CCC(C1)N2C)C(=O)c1ccc(Cl)cc1` (stereo unspecified), the ED50 in the assay on Mus musculus [2] (setting [3]) came out at 34 mg/kg. The Analgesic activity in the assay listed under Mus musculus [1] is recorded as 30.
Turning to `CN1C2CCC1CC(OC(=O)COc1ccccc1)C2` (stereo unspecified), the Analgesic activity result in the assay filed under Mus musculus [1] was “inactive”.
Regarding `CCC(Oc1ccc2cc(Br)ccc2c1)C(=O)OC1CC2CCC(C1)N2C.O=C(O)/C=C\C(=O)O` (stereo unspecified), the ED50 in the assay with Mus musculus [2] (setting [3]) came out at 42 mg/kg. Moreover, the Analgesic activity in the assay listed under Mus musculus [1] turned out to be 32.
With `CCC(Oc1cccc2ccccc12)C(=O)OC1CC2CCC(C1)N2C` (stereo unspecified), the Analgesic activity result in the assay listed under Mus musculus [1] is “inactive”.
The same measure, in the same setting: the result for `CC(C(=O)OC1CC2CCC(C1)N2C)[S+]([O-])c1ccccc1` (stereo unspecified) reads “inactive”; that for `CCC(COC1CC2CCC(C1)N2C)Oc1ccc(Cl)cc1` (stereo unspecified), “inactive”.
Turning to `CCN(CC)CCOC(=O)C(C)Oc1ccc(Cl)cc1` (stereo unspecified), the Analgesic activity entry in the assay filed under Mus musculus [1] is “inactive”.
As to `CC(Oc1ccc(-c2ccccc2)cc1)C(=O)OC1CC2CCC(C1)N2C` (stereo unspecified), the Analgesic activity entry in the assay listed under Mus musculus [1] is “inactive”.
Take `CC(Oc1ccc(Cl)cc1)C(=O)OC1CC2CCC(C1)N2Cc1ccccc1` (stereo unspecified): in the assay listed under Mus musculus [1], the Analgesic activity result is “inactive”.
Still for that read-out and setting: the result for `CC(Oc1ccc(Cl)c2ccccc12)C(=O)OC1CC2CCC(C1)N2C` (stereo unspecified) reads “inactive”; that for `CC(Oc1ccccc1)C(=O)OC1CC2CCC(C1)N2C` (stereo unspecified), “inactive”; that for `CCC(Oc1ccc(Cl)cc1)C(=O)OCC#CCN(CC)CC` (stereo unspecified), “inactive”.

Values taken from ChEMBL document CHEMBL1127533, “Presynaptic cholinergic modulators as potent cognition enhancers and analgesic drugs. 2. 2-Phenoxy-, 2-(phenylthio)-, and 2-(phenylamino)alkanoic acid esters” (J Med Chem, 1994).
